According to PubChem BioAssay:
Values without a mark were called inactive. Inconclusive results are not listed. Activity calls are given as the source filed them.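 The calls were made as follows, unless noted: active = growth inhibition above 25% in both replicates, a cutoff set 3 SD above the mean; inconclusive = above 25% in only one replicate; inactive = the rest.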

Key:
[1] = OD615 S. cerevisiae growth inhibition, permissive medium, pilot counter-assay, permissive growth control for S. cerevisiae lifespan shortening project (AID 705); conditions: OD615, 24 h, at 10 µM, hits give high values
Outline: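 Timing: 24 h exposure, 30 °C / Material: Saccharomyces cerevisiae strain carrying genetically modified DeaD replicative-lifespan system / Signal: OD at 615 nm / Compound: 10 µM single dose, 0.25% DMSO / Medium: SC raffinose/galactose permissive medium / Evaluation: reduction in yeast growth (OD615)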

[2] = Restrictive medium S. cerevisiae growth inhibition, OD615, pilot screen of yeast lifespan reduction project, restrictive growth control (AID 706;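 active = growth inhibition above a set limit, 3 SD over mean compound inhibition, in both replicates, cut at about 43% in these data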;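 also: modified DeaD lifespan yeast strain shifted to restrictive glucose medium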); conditions: OD615, 48 h, at 10 µM, hits give high values
Outline: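 System: Engineered S. cerevisiae DeaD strain | Detection: OD615 | Buffer or medium: CSMM-D glucose medium | Doses: 10 µM compound, 0.25% DMSO | Timing: 4 h pre-growth plus 48 h compound exposure, 30 °C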

[3] = viability gain of MRP-1-high H69AR cells under doxorubicin, pilot screen, MRP-1 activator project, CellTiter-Glo, duplicate (AID 807;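 active = viability increase at or above a cutoff of the median across tested compounds plus 3 SD, cut at about 8.5% in these data, passing the limit was not always enough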;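 also: compound pretreatment 18-22 h then 72 h combined with doxorubicin; 0% = doxorubicin alone and 100% = vehicle without doxorubicin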); conditions: H69AR viability with doxorubicin, CellTiter-Glo luminescence; at 10 µM; hits give high values
[4] = growth suppression of beta-catenin knockout HCT116, pilot screen, human colon tumor cells (AID 823;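 active = cell viability at or below a set limit in both duplicate runs, the limit being the all-compound median minus 4 SD, cut at about 23% in these data, passing the limit was not always enough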;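 also: 0% = wells killed by 20 µM Hyamine and 100% = untreated DMSO cell wells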); conditions: CellTiter-Glo, 60 h, at 10 µM, hits give low values
[5] = growth suppression of PTEN-deleted HCT116, pilot screen, cell-based, HCT116 clonal line, CellTiter-Glo (AID 824;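 active = viability at or below 27.92% in each of two runs, the all-compound median minus 4 SD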;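 also: 0% = 20 µM Hyamine control and 100% = vehicle cell control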); conditions: 60 h, at 10 µM, hits give low values
[6] = inhibitors of the yeast RAM network, pilot screen, dse1pr::URA3 reporter, 5-FOA selection (AID 869;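 active = inhibition over a set limit, the all-compound mean plus 3 SD, in both replicate runs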;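 also: 0% = DMSO wells with no growth and 100% = 10 µM 1-NA-PP1 with full growth; RAM network block rescues cells from 5-FOA so hits raise OD615 growth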); conditions: S. cerevisiae dse1pr::URA3 5-FOA growth, OD615, 2 d; at 10 µM; hits give high values; strain carries analog-sensitive mutant Cbk1 kinase
[7] = RAM signaling pathway blockade in yeast – S. cerevisiae, Pdr1DBD-CYC8 efflux-inhibited sensitized strain, primary screen (AID 1298;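 active = RAM network inhibition above 8.4% in each of two replicates, 3 SD over the compound average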;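 also: 0% = DMSO untreated cells without growth and 100% = 10 µM 1-NA-PP1 full growth; higher means more yeast growth rescued from 5-FOA killing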); conditions: S. cerevisiae cbk1-as DSE1-URA3 strain, 5-FOA growth OD615, 2 d; at 50 µM; hits give high values

CCOC(=O)Cn1c(=O)oc2cc(S(=O)(=O)N(C)Cc3ccco3)ccc21
growth inhibition [1]: -13.2% | growth inhibition [2]: -14% | viability increase [3]: -4.08% | viability [4]: 99.9% | viability [5]: 94.1% | inhibition [6]: 3.37% | RAM network inhibition [7]: 4.56%

COc1cccc(NS(=O)(=O)c2cn(C)c(=O)n(C)c2=O)c1
growth inhibition [1]: -11% | growth inhibition [2]: -3.64% | viability increase [3]: -0.89% | viability [4]: 93.7% | viability [5]: 92.9% | inhibition [6]: 2.42% | RAM network inhibition [7]: 0.89%

Cc1cc(NS(=O)(=O)c2ccccc2)c(C)c(Cl)c1O
growth inhibition [1]: -8.22% | growth inhibition [2]: -15.3% | viability increase [3]: -4.31% | viability [4]: 1.97% (active) | viability [5]: 3.14% (active) | inhibition [6]: 2.38% | RAM network inhibition [7]: 6.4%

CCc1c(C)sc(NC(=O)c2cc(C)no2)c1C#N
growth inhibition [1]: 1.33% | growth inhibition [2]: 8.59% | viability increase [3]: -0.5% | viability [4]: 99% | viability [5]: 93.4% | inhibition [6]: 1.31% | RAM network inhibition [7]: 6.13%

CCOc1ccc2nc(N3CCCC(C(=O)N4CCN(CC)CC4)C3)sc2c1 (configuration not stated)
growth inhibition [1]: -4.44% | growth inhibition [2]: -8.34% | viability increase [3]: 0.55% | viability [4]: 102% | viability [5]: 96.2% | inhibition [6]: 0.775% | RAM network inhibition [7]: 2.01%

Cc1ccc(C)c(C(=O)N(Cc2nc(-c3ccc(Cl)cc3)no2)C(C)C)c1
growth inhibition [1]: -8.99% | growth inhibition [2]: -16.6% | viability increase [3]: -0.54% | viability [4]: 56.5% | viability [5]: 62.6% | inhibition [6]: 1.21% | RAM network inhibition [7]: 4.04%

CCOC(=O)c1[nH]c(C)c(C(=O)NC(C)CC)c1C (configuration not stated)
growth inhibition [1]: 2.05% | growth inhibition [2]: -0.41% | viability increase [3]: 1.35% | viability [4]: 103% | viability [5]: 99.7% | inhibition [6]: 1.21% | RAM network inhibition [7]: 0.93%

CCOc1ccc(NC(=O)N(CCN(C)C)C(C)c2ccncc2)cc1 (configuration not stated)
growth inhibition [1]: 2.97% | growth inhibition [2]: 4.26% | viability increase [3]: -1.59% | viability [4]: 85.6% | viability [5]: 90.2% | inhibition [6]: 1.05% | RAM network inhibition [7]: 1.38%

COc1ccc2nc(NC(=O)C3CCCN3S(=O)(=O)c3ccc(C)cc3)sc2c1 (configuration not stated)
growth inhibition [1]: -6.88% | growth inhibition [2]: -4% | viability increase [3]: -1.48% | viability [4]: 69.3% | viability [5]: 72% | inhibition [6]: 1.23% | RAM network inhibition [7]: 6.79%

COc1ccc(NC(=O)Nc2cccc(OC)c2)cc1
growth inhibition [1]: -3.64% | growth inhibition [2]: -19.4% | viability increase [3]: -0.65% | viability [4]: 95.3% | viability [5]: 93.4% | inhibition [6]: 1.02% | RAM network inhibition [7]: 1.14%

COc1ccc(Cl)cc1S(=O)(=O)N1CCN(C)CC1
growth inhibition [1]: 1.3% | growth inhibition [2]: -7.12% | viability increase [3]: -2.26% | viability [4]: 100% | viability [5]: 86.8% | inhibition [6]: 1.67% | RAM network inhibition [7]: 5.97%

FC(F)C(F)(F)C1=CC(c2ccccc2)=NCCN1
growth inhibition [1]: -9.88% | growth inhibition [2]: -17.6% | viability increase [3]: -1.16% | viability [4]: 96.7% | viability [5]: 85.5% | inhibition [6]: 1.59% | RAM network inhibition [7]: 2.09%

CCS(=O)(=O)N1CCN(c2cccc(C)c2C)CC1
growth inhibition [1]: -12.4% | growth inhibition [2]: -5.41% | viability increase [3]: -1.48% | viability [4]: 97.5% | viability [5]: 89.3% | inhibition [6]: 2.35% | RAM network inhibition [7]: 4.29%

CN1CCN(CCCNC(=O)c2ccc3c(c2)N(Cc2ccccc2)CCS3)CC1
growth inhibition [1]: -2.21% | growth inhibition [2]: -12.1% | viability increase [3]: -5.47% | viability [4]: 64.8% | viability [5]: 67.4% | inhibition [6]: 0.9% | RAM network inhibition [7]: 4.28%

O=C(Cn1cnc2c(nnn2-c2ccccc2)c1=O)N1CCC(Cc2ccccc2)CC1
growth inhibition [1]: 7.29% | growth inhibition [2]: 9.16% | viability increase [3]: -1.56% | viability [4]: 91.4% | viability [5]: 85.3% | inhibition [6]: 2.19% | RAM network inhibition [7]: 7.33%

O=C(Nc1ccc(OC(F)(F)F)cc1)c1cnc2n(c1=O)CCS2
growth inhibition [1]: -14.9% | growth inhibition [2]: -1.33% | viability increase [3]: 2.36% | viability [4]: 89.9% | viability [5]: 79.1% | inhibition [6]: 3.13% | RAM network inhibition [7]: 4.63%

Clc1ccc(-c2nc(-c3ccccn3)no2)cc1Cl
growth inhibition [1]: -4.08% | growth inhibition [2]: 0.26% | viability increase [3]: -4.17% | viability [4]: 72.6% | viability [5]: 67.7% | inhibition [6]: 2.6% | RAM network inhibition [7]: 3.88%

O=S(=O)(NCc1csc(-c2cccnc2)n1)c1cccs1
growth inhibition [1]: 5.38% | growth inhibition [2]: -1.74% | viability increase [3]: -0.79% | viability [4]: 98% | viability [5]: 90% | inhibition [6]: 1.69% | RAM network inhibition [7]: 1.3%

CC(=O)OCCn1c(=O)c2cc3c(=O)n(CCOC(C)=O)c(=O)c3cc2c1=O
growth inhibition [1]: -7.22% | growth inhibition [2]: -6.18% | viability increase [3]: -0.09% | viability [4]: 101% | viability [5]: 98.3% | inhibition [6]: 1.84% | RAM network inhibition [7]: 1.25%

CCCCn1c(=O)cc(N2CCOCC2)[nH]c1=O
growth inhibition [1]: -16.3% | growth inhibition [2]: -20.6% | viability increase [3]: 0.83% | viability [4]: 99.7% | viability [5]: 94.3% | inhibition [6]: 1.04% | RAM network inhibition [7]: -0.95%

Cc1nc(C)c(C(=O)Nc2ccccc2)s1
growth inhibition [1]: -0.755% | growth inhibition [2]: -6.96% | viability increase [3]: -0.17% | viability [4]: 98.4% | viability [5]: 88.3% | inhibition [6]: 0.68% | RAM network inhibition [7]: 3.02%

CCOC(=O)C(C(=O)OCC)=C1OC(=O)c2ccccc21
growth inhibition [1]: -11.1% | growth inhibition [2]: -7.16% | viability increase [3]: 0.39% | viability [4]: 98.6% | viability [5]: 96.4% | inhibition [6]: 2.19% | RAM network inhibition [7]: 2.35%

Cc1cccc(N(C(=O)Nc2ccccc2)C2=NCC(C)S2)c1 (configuration not stated)
growth inhibition [1]: -14.6% | growth inhibition [2]: -6.9% | viability increase [3]: 0.22% | viability [4]: 103% | viability [5]: 94.4% | inhibition [6]: -0.8% | RAM network inhibition [7]: 2.52%

O=C1Nc2ccccc2C(O)(C(=O)NCc2ccco2)N1c1ccccc1 (configuration not stated)
growth inhibition [1]: -5.44% | growth inhibition [2]: 1.25% | viability increase [3]: -1.5% | viability [4]: 108% | viability [5]: 98.7% | inhibition [6]: 0.96% | RAM network inhibition [7]: 1.15%

O=C1C2CCCN2C(c2ccccc2)N1c1ccc(F)cc1 (configuration not stated)
growth inhibition [1]: -1.42% | growth inhibition [2]: 3.23% | viability increase [3]: -2.06% | viability [4]: 96.9% | viability [5]: 89.3% | inhibition [6]: 2.05% | RAM network inhibition [7]: 2.34%

Cn1c(CNC(=O)C(C)(C)C)nc2ccccc21
growth inhibition [1]: -11.4% | growth inhibition [2]: -0.87% | viability increase [3]: -3.97% | viability [4]: 101% | viability [5]: 93.1% | inhibition [6]: 1.8% | RAM network inhibition [7]: 2.73%

O=C(Cn1c(S(=O)(=O)Cc2ccccc2)nc2ccccc21)N1CCCCC1
growth inhibition [1]: -5.32% | growth inhibition [2]: 2.88% | viability increase [3]: -6.5% | viability [4]: 107% | viability [5]: 99.3% | inhibition [6]: -0.04% | RAM network inhibition [7]: 3.73%

CC(C)C(NS(=O)(=O)c1ccc2c(c1)oc(=O)n2C)C(=O)N1CCN(C2CCCCC2)CC1 (configuration not stated)
growth inhibition [1]: -2.87% | growth inhibition [2]: -9.46% | viability increase [3]: -3.02% | viability [4]: 106% | viability [5]: 95.6% | inhibition [6]: 0.14% | RAM network inhibition [7]: 6.54%

Cn1c(Cn2c(=O)sc3ccccc32)nnc1SCc1cccc(F)c1
growth inhibition [1]: -7.92% | growth inhibition [2]: 2.12% | viability increase [3]: -0.5% | viability [4]: 71.1% | viability [5]: 69.7% | inhibition [6]: 3.43% | RAM network inhibition [7]: 7.87%

COc1ccccc1-c1cc(C2CC2)nc(N)c1C#N
growth inhibition [1]: -20.8% | growth inhibition [2]: -19.3% | viability increase [3]: -3.86% | viability [4]: 94.7% | viability [5]: 94.2% | inhibition [6]: -0.08% | RAM network inhibition [7]: 3.76%

CCOC(=O)c1nn(-c2ccccc2)c(=O)c2c(N)scc12
growth inhibition [1]: -4.99% | growth inhibition [2]: -1.54% | viability increase [3]: -3.93% | viability [4]: 102% | viability [5]: 107% | inhibition [6]: 2.98% | RAM network inhibition [7]: 4.03%

CC1CCCN(Cc2nc3c(c(=O)n(C)c(=O)n3C)n2Cc2c(F)cccc2Cl)C1 (configuration not stated)
growth inhibition [1]: -8.39% | growth inhibition [2]: -6.31% | viability increase [3]: -4.6% | viability [4]: 84.4% | viability [5]: 80.2% | inhibition [6]: 1.09% | RAM network inhibition [7]: 10.9%

Nc1ccc(Nc2ccccc2)c(Cl)c1
growth inhibition [1]: -1.62% | growth inhibition [2]: 19% | viability increase [3]: -7.58% | viability [4]: 94.7% | viability [5]: 97.8% | inhibition [6]: 2.79% | RAM network inhibition [7]: 4.55%

COc1ccc(Cn2c(=O)[nH]c3cc(C(=O)NCCCN4CCCCC4)ccc3c2=O)cc1
growth inhibition [1]: -4.93% | growth inhibition [2]: -8.5% | viability increase [3]: -2.31% | viability [4]: 74.5% | viability [5]: 77.4% | inhibition [6]: 0.53% | RAM network inhibition [7]: 4.83%

CCOC(=O)C1CCN(CC(O)COc2ccc(C(C)=O)cc2)CC1 (configuration not stated)
growth inhibition [1]: -1.86% | growth inhibition [2]: -5.14% | viability increase [3]: -0.88% | viability [4]: 97.6% | viability [5]: 91.6% | inhibition [6]: 0.87% | RAM network inhibition [7]: 2.51%

O=C(NC(Nc1ncccn1)C(=O)c1ccccc1)c1ccccc1 (configuration not stated)
growth inhibition [1]: 5.63% | growth inhibition [2]: -0.54% | viability increase [3]: -0.49% | viability [4]: 96.6% | viability [5]: 98.5% | inhibition [6]: -0.25% | RAM network inhibition [7]: 2.01%
